According to ChEMBL document CHEMBL1139618, “The synthesis of substituted bipiperidine amide compounds as CCR3 ligands: antagonists versus agonists” (Bioorg Med Chem Lett, 2005):
Values joined by “and” are separate entries in the source; they are usually repeats but may differ in a detail not shown here. Equal values may be shown once.

What was measured:
[1] = biological target: T1, C-C chemokine receptor type 3 (Homo sapiens, UniProt P51677); assay: (§1) In vitro binding activity against C-C chemokine receptor type 3 using [35S]GTP-gamma-S, as radioligand; type: functional
T1 sequence (P51677 whole entry): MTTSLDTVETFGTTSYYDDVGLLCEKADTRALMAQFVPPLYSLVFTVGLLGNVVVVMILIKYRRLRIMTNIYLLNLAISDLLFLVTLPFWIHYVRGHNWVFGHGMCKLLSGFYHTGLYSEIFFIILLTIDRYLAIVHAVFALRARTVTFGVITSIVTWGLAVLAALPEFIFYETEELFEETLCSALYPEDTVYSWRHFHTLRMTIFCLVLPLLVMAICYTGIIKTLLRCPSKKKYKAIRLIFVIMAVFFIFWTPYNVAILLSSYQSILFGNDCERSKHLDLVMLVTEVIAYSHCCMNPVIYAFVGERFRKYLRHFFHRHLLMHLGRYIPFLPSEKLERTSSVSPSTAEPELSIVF

[2] = biological target: T2, C-C chemokine receptor type 3 (Homo sapiens) (UniProt P51677); assay: In vitro percent inhibition against C-C chemokine receptor type 3 using [35S]GTP-gamma-S, as radioligand at 1 uM; type: functional
T2 sequence (whole entry): T1 sequence (P51677 whole entry)

[3] = biological target: T2, C-C chemokine receptor type 3 (Homo sapiens); assay: as §1; type: functional; details: concentration not given here
[4] = biological target: T2, C-C chemokine receptor type 3 (Homo sapiens); assay: In vitro percent increase over basal binding of [35S]-GTP-gamma S against C-C chemokine receptor type 3 at 10 uM; type: functional
Summary of the method: (§2)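 [³⁵S]GTPγS binding to CCR3 receptor-membrane preparations in excess GDP, testing for agonism. E_max % is the percent rise over basal [³⁵S]GTPγS binding at 10 μM compound, expressed as a percent of the maximal response to 100 nM eotaxin.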

[5] = In vivo Area under curve in rat at 3 mg/kg after IV administration; type: ADME, organism-based; parameters: dose 3 mg/kg, route intravenous
[6] = Inhibitory concentration against CREM 3 cell line using calcium flux assay at 37 C at 7.4 pH with compound dissolved in DMSO; type: functional, cell-based; details: CREM3
Summary of the method: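 CREM3 cells (rat Y3 line transfected with human CCR3) were used at 37 °C. Compounds were dissolved in DMSO and diluted in pH 7.4 HBSS containing HEPES, BSA and probenecid.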

[7] = biological target: T2, C-C chemokine receptor type 3 (Homo sapiens); assay: In vitro percent increase over basal binding of [35S]-GTP-gamma S against C-C chemokine receptor type 3; type: functional; summary of the method: as §2
[8] = biological target: T2, C-C chemokine receptor type 3 (Homo sapiens); assay: In vitro binding activity against C-C chemokine receptor type 3 using [35S]GTP-gamma-S, as radioligand at 1 uM; type: functional
[9] = biological target: T2, C-C chemokine receptor type 3 (Homo sapiens); assay: In vitro percent inhibition against C-C chemokine receptor type 3 using [35S]GTP-gamma-S, as radioligand; at 1 uM; type: functional

O=C(NCC1CCCN(C2CCN(Cc3ccc(Cl)c(Cl)c3)CC2)C1)c1ccc2nc[nH]c2c1 (stereo not drawn)
Ki [1]: 47 nM

Cc1ccccc1C(=O)NCC1CCCN(C2CCN(Cc3ccc(Cl)c(Cl)c3)CC2)C1 (stereo not drawn)
Ki [1]: 60 nM

O=C(NCC1CCCN(C2CCN(Cc3ccc(Cl)c(Cl)c3)CC2)C1)c1nccc2ccccc12 (stereo not drawn)
Ki [1]: 34 nM

O=C(NCC1CCCN(C2CCN(Cc3ccc(Cl)c(Cl)c3)CC2)C1)c1cccc2ccccc12 (stereo not drawn)
Ki [1]: 58 nM

O=C(NCC1CCCN(C2CCN(C(=O)Cc3ccc(Cl)c(Cl)c3)CC2)C1)c1ccc2ncccc2c1 (stereo not drawn)
Ki [1]: 767 nM

O=C(NCC1CCCN(C2CCN(Cc3ccc(Cl)c(Cl)c3)CC2)C1)c1cccc2cccnc12 (stereo not drawn)
Ki [1]: 30 nM and 36 nM

O=C(NCC1CCCN(C2CCN(Cc3ccc(Cl)c(Cl)c3)CC2)C1)c1ccnc2ccccc12 (stereo not drawn)
Ki [1]: 80 nM

O=C(NCC1CCCN(C2CCN(CC3CCCCC3)CC2)C1)c1ccc2ncccc2c1 (stereo not drawn)
inhibition [2]: 17%

O=C(NCC1CCCN(C2CCN(Cc3ccc(Cl)c(Cl)c3)CC2)C1)c1ccccc1Cl (stereo not drawn)
inhibition [3]: 27%

O=C(NCC1CCCN(C2CCN(Cc3ccc(Cl)cc3)CC2)C1)c1ccc2ncccc2c1 (stereo not drawn)
Ki [1]: 95 nM | Emax [4]: -8%

O=C(NCC1CCCN(C2CCN(Cc3cc(Cl)ccc3Cl)CC2)C1)c1ccc2ncccc2c1 (stereo not drawn)
Ki [1]: 391 nM | Emax [4]: 45%

CC(c1ccc(Cl)c(Cl)c1)N1CCC(N2CCCC(CNC(=O)c3ccc4ncccc4c3)C2)CC1 (stereo not drawn)
Ki [1]: 74 nM | Emax [4]: -12%

O=C(NCC1CCCN(C2CCN(Cc3ccc(Cl)c(Cl)c3)CC2)C1)c1cnnc2ccccc12 (stereo not drawn)
Ki [1]: 99 nM

O=C(Nc1ccc(Cl)c(Cl)c1)NN1CCC(N2CCCC(CNC(=O)c3ccc4ncccc4c3)C2)CC1 (stereo not drawn)
inhibition [2]: 6%

CC(=O)NCC1CCCN(C2CCN(Cc3ccc(Cl)c(Cl)c3)CC2)C1 (stereo not drawn)
Ki [1]: 533 nM

O=C(NCC1CCCN(C2CCN(Cc3ccc(Cl)c(Cl)c3)CC2)C1)c1ccc2ncccc2c1 (stereo not drawn)
Ki [1]: 23 nM | AUC [5]: 264 ng·h/mL | IC50 [6]: 215 nM | Emax [4]: -7%

O=C(NCC1CCCN(C2CCN(Cc3ccc(Cl)c(Cl)c3)CC2)C1)c1ccc2[nH]ccc2c1 (stereo not drawn)
Ki [1]: 29 nM

O=C(NCC1CCCN(C2CCN(Cc3cc(Cl)cc(Cl)c3)CC2)C1)c1ccc2ncccc2c1 (stereo not drawn)
Ki [1]: 398 nM | Emax [4]: 45%

CC1CN(Cc2ccc(Cl)c(Cl)c2)CCC1N1CCCC(CNC(=O)c2ccc3ncccc3c2)C1 (stereo not drawn)
Ki [1]: 7.3 nM | Emax [7]: 96%

O=C(NCC1CCCN(C2CCN(Cc3ccccc3Cl)CC2)C1)c1ccc2ncccc2c1 (stereo not drawn)
inhibition [8]: 36%

CC1(N2CCCC(CNC(=O)c3ccc4ncccc4c3)C2)CCN(Cc2ccc(Cl)c(Cl)c2)CC1 (stereo not drawn)
Ki [1]: 50 nM | Emax [7]: 8%

O=C(NCC1CCCN(C2CCN(C(=O)c3ccc(Cl)c(Cl)c3)CC2)C1)c1ccc2ncccc2c1 (stereo not drawn)
inhibition [9]: 20%

Cc1ccccc1CC(=O)NCC1CCCN(C2CCN(Cc3ccc(Cl)c(Cl)c3)CC2)C1 (stereo not drawn)
Ki [1]: 86 nM

COc1ccccc1C(=O)NCC1CCCN(C2CCN(Cc3ccc(Cl)c(Cl)c3)CC2)C1 (stereo not drawn)
Ki [1]: 92 nM

O=C(NCC1CCCN(C2CCN(CCc3ccc(Cl)c(Cl)c3)CC2)C1)c1ccc2ncccc2c1 (stereo not drawn)
Ki [1]: 180 nM | Emax [4]: 2%

O=C(NCC1CCCN(C2CCN(Cc3ccc(Cl)c(Cl)c3)CC2)C1)c1cccc2[nH]ccc12 (stereo not drawn)
Ki [1]: 36 nM

O=C(NCC1CCCN(C2CCN(Cc3ccc(Cl)c(Cl)c3)CC2)C1)c1ccc2ccccc2c1 (stereo not drawn)
Ki [1]: 48 nM

O=C(NCC1CCCN(C2CCN(Cc3ccc(Cl)c(Cl)c3)CC2)C1)C1CCCCC1 (stereo not drawn)
Ki [1]: 107 nM
